Assay results reported in ChEMBL document CHEMBL1132620, “Piperazine imidazo[1,5-a]quinoxaline ureas as high-affinity GABAA ligands of dual functionality” (J Med Chem, 1999).
Activity calls are given as the source filed them. The calls are words filed in the database; no cut-off is given here.

Experiments:
[1] = target: T1, GABA-A receptor; alpha-1/beta-2/gamma-2 (Homo sapiens) (UniProt P14867+P47870+P18507); assay: (§1) In vitro GABA-mediated chloride current in A293 cells expressing GABA-A benzodiazepine receptor alpha-1-beta-2-gamma-2 subunits at 5 uM; format: functional, cell-based; conditions: HEK293
[2] = target: T2, GABA-A receptor; anion channel (Rattus norvegicus) (UniProt O09028+P15431+P18506+P18508+P19969+P20236+P23574+P23576+P28471+P28473+P30191+P62813+P63079+P63138+Q91ZM7+Q9ES14); assay: (§2) Displacement of [3H]flunitrazepam from GABA-A benzodiazepine receptor of rat cortical membranes; format: cell membranes; set-up: concentration or dose not given beside the values; conditions: Membrane, concentration not given here
How it was run: (§3)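 Rat membranes incubated 60 min at 4 °C with [3H]flunitrazepam, 50 µg membrane protein and graded test drug in 200 µL containing NaCl, 10 mM Hepes/Tris pH 7.4 and 1 mM MgCl2; bound ligand separated by rapid filtration on GF/B; mean affinity, SE ≤10% of mean.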

[3] = target: T2, GABA-A receptor; anion channel (Rattus norvegicus); assay: Shift in [35S]TBPS binding to GABA-A Benzodiazepine receptor of rat brain membrane
[4] = target: T1, GABA-A receptor; alpha-1/beta-2/gamma-2 (Homo sapiens); assay: as §1; format: functional, cell-based; conditions: HEK293; remark: listed apart in the source
[5] = target: GABA-A receptor; anion channel; assay: as §2; format: cell membranes, Membrane; how it was run: as §3
Rattus norvegicus = assay: In vivo efficacy evaluated for ability to antagonize metrazole induced clonic convulsions in rat after ip injection; format: functional
Mus musculus [6] = species on record: Mus musculus; assay: Ability to antagonize the muscle relaxation effect in mice caused by a benzodiazepine full agonist, triazolam.; format: functional
How it was run: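 Muscle relaxation induced by triazolam; test compound and triazolam given separately, traction scored 30 min after dosing; ED50 for blocking the relaxant effect.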

Mus musculus [7] = assay: In vivo efficacy is evaluated by percent control of cerebellar GMP levels in (drug+stress) treated mice/mice under stress; format: functional; set-up: concentration or dose not given beside the values
How it was run: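 Male CF-1 mice given drug orally in vehicle 122 before electric footshock stress, controls given vehicle (1 mL/100 g); killed 30 min after treatment; cerebellum homogenized in 1% perchloric acid, iced 30 min, boiled 5 min, spun 17000g 20 min; supernatant cGMP by radioimmunoassay, expressed as % of stress control.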

Mus musculus [8] = assay: In vivo acute electroshock physical dependence activity in mice; Not active.; format: functional, organism-based

Change in Cl- current [1] | inhibition [2] [%] | Shift [3] | Change in Cl- current [4] | Ki [5] [nM] | SMILES | ED50 (Rattus norvegicus) [mg/kg] | ED50 (Mus musculus [6]) [mg/kg] | Control (Mus musculus [7]) [%] | Acute electroshock activity (Mus musculus [8])
0 | 75 | 0.01 | 0.6 | 5.96 | C[C@@H]1CN(C(=O)N2Cc3c(C(=O)OC(C)(C)C)ncn3-c3ccc(Cl)cc32)CCN1 | 3.7 | 27.5 | 57 | 
-0.1 | 29 | 0.44 | 1 | 2.69 | C[C@@H]1CN(C(=O)N2Cc3c(C(=O)OC(C)(C)C)ncn3-c3ccc(F)cc32)C[C@H](C)N1C | 35.3 | 21.8 | 77 | 
0.2 |  | 0.2 | 0.73 | 5.45 | CC(C)(C)OC(=O)c1ncn2c1CN(C(=O)N1CC3CCC(C1)N3)c1cc(Cl)ccc1-2 | > 50 |  |  | 
0.5 | 4 | 0.33 | 0.3 | 30.1 | CC(C)(C)OC(=O)c1ncn2c1CN(C(=O)N1CC3CC1CN3)c1cc(Cl)ccc1-2 (stereo not drawn) | > 50 |  |  | inactive
1 | 30 | 0.6 | 1 | 23.2 | C[C@@H]1CN(C(=O)N2Cc3c(C(=O)OC(C)(C)C)ncn3-c3ccc(C(F)(F)F)cc32)CCN1 | 8.9 | > 30 | 88 | 
0 |  | -0.02 | 0.4 | 3.99 | CC(C)(C)OC(=O)c1ncn2c1CN(C(=O)N1CCNCC1)c1cc(Cl)ccc1-2 | > 50 |  |  | 
0.48 | 55 | 0.07 | 0.68 | 4.03 | C[C@@H]1NCCN(C(=O)N2Cc3c(C(=O)OC(C)(C)C)ncn3-c3ccc(Cl)cc32)[C@H]1C | 17.7 | 35 |  | 
-0.05 | 71 | 0.41 | 0.3 | 7.8 | CC1CN(C(=O)N2Cc3c(C(=O)OC(C)(C)C)ncn3-c3ccc(Cl)cc32)C(C)CN1.O=C(O)CC(=O)O (stereo not drawn) | 17.6 | > 30 |  | 
0.09 |  | 0.15 |  | 5.25 | CN(C)C(=O)N1Cc2c(C(=O)OC(C)(C)C)ncn2-c2ccccc21 | > 50 |  |  | 
0.9 | 8 | 0.76 |  | 4.18 | C[C@@H]1CN(C(=O)N2Cc3c(C(=O)OC(C)(C)C)ncn3-c3ccc(Cl)cc32)C[C@H](C)N1S(C)(=O)=O.ClCCl | > 50 | > 30 |  | inactive
-0.1 |  | -0.82 | 0.5 | 6.67 | C[C@@H]1CN(C(=O)N2Cc3c(C(=O)OC(C)(C)C)ncn3-c3ccccc32)C[C@H](C)N1C | > 50 |  |  | 
0 | 69 | 0.02 | 0.72 | 3.45 | CC1CNCC(C)N1C(=O)N1Cc2c(C(=O)OC(C)(C)C)ncn2-c2ccc(F)cc21 (stereo not drawn) | 10.5 | > 30 | 100 | 
 |  | 0.04 | 0.35 | 4.11 | CC(C)(C)OC(=O)c1ncn2c1CN(C(=O)N1CCNCC1)c1ccccc1-2.Cl | > 50 |  |  | 
0.4 |  | 0.3 | 0.55 | 14.7 | Cc1ccc2c(c1)N(C(=O)N1CCNCC1)Cc1c(C(=O)OC(C)(C)C)ncn1-2 | 21 | > 30 |  | 
2 | 26 | 0.68 | 2.1 | 9.15 | CN1C2CCC1CN(C(=O)N1Cc3c(C(=O)OC(C)(C)C)ncn3-c3ccc(Cl)cc31)C2 | 29.7 | > 30 |  | 
0.8 | 63 | 0.41 | 0.6 | 2.35 | CC1CN(C(=O)N2Cc3c(C(=O)OC(C)(C)C)ncn3-c3ccc(Cl)cc32)CC(C)N1 (stereo not drawn) | 10.5 | 17.3 |  | 
1 | 11 | 0.68 | 1.6 | 4.89 | CN1CC2CC1CN2C(=O)N1Cc2c(C(=O)OC(C)(C)C)ncn2-c2ccc(Cl)cc21 (stereo not drawn) | 7.4 | > 30 |  | 
0.29 | 44 | 0.05 |  | 28.2 | C[C@@H]1CN(C(=O)N2Cc3c(C(=O)OC(C)(C)C)ncn3-c3cccc(Cl)c32)C[C@H](C)N1 | > 50 | > 30 | 95 | 
0.1 | 51 | 0.19 | 0.8 | 5.47 | Cc1ccc2c(c1)N(C(=O)N1CCN[C@H](C)C1)Cc1c(C(=O)OC(C)(C)C)ncn1-2 | 2.7 | 17.3 | 59 | 
0.75 | 68 | 0.63 |  | 13.3 | CC1CN(C)CC(C)N1C(=O)N1Cc2c(C(=O)OC(C)(C)C)ncn2-c2ccc(F)cc21 (stereo not drawn) | 8.8 | > 30 | 82 | 
0.8 | 24 | 0.68 | 0.7 | 37.1 | C[C@@H]1CN(C(=O)N2Cc3c(C(=O)OC(C)(C)C)ncn3-c3ccc(C(F)(F)F)cc32)C[C@@H](C)N1 | 4.4 | > 30 | 92 | 
0.22 |  | 0.54 |  | 250 | Cc1cccc2c1N(C(=O)N1C[C@@H](C)N[C@@H](C)C1)Cc1c(C(=O)OC(C)(C)C)ncn1-2 | > 50 |  |  | 
0 | 95 | -0.14 | 0.5 | 1.04 | C[C@@H]1CN(C(=O)N2Cc3c(C(=O)OC(C)(C)C)ncn3-c3ccc(F)cc32)C[C@H](C)N1 | 35.3 | > 30 | 74 | 
0.05 | 22 | 0.1 | 0.7 | 5.17 | Cc1ccc2c(c1)N(C(=O)N1C[C@@H](C)N[C@H](C)C1)Cc1c(C(=O)OC(C)(C)C)ncn1-2 | 6.3 |  | 49 | 
0.33 |  | 0.48 |  | 470 | Cc1cccc2c1N(C(=O)N1C[C@@H](C)N(C)[C@@H](C)C1)Cc1c(C(=O)OC(C)(C)C)ncn1-2 | > 50 |  |  | 
0 | 82 | -0.018 | 0.5 | 3.04 | C[C@@H]1CN(C(=O)N2Cc3c(C(=O)OC(C)(C)C)ncn3-c3ccccc32)C[C@H](C)N1 | > 50 | > 30 | 94 | 
0.05 | 62 | 0.56 | 0.5 | 5.13 | C[C@@H]1CN(C(=O)N2Cc3c(C(=O)OC(C)(C)C)ncn3-c3ccc(Cl)cc32)C[C@@H](C)N1 | 1.3 | > 30 |  | 
